{"data": "Experimental data of several laboratories", "CNR1": "Cannabinoid receptor 1 (CNR1, Homo sapiens, UniProt P21554)", "SPHK1": "Sphingosine kinase 1 (SPHK1, Homo sapiens, UniProt Q9NYA1)", "EHMT1": "Histone-lysine N-methyltransferase EHMT1 (EHMT1, Homo sapiens, UniProt Q9H9B1)", "PARP1": "Poly [ADP-ribose] polymerase 1 (PARP1, Homo sapiens, UniProt P09874)", "PDE5A": "cGMP-specific 3',5'-cyclic phosphodiesterase (PDE5A, Homo sapiens, UniProt O76074)", "ADORA2A": "Adenosine receptor A2a (ADORA2A, Homo sapiens, UniProt P29274)", "note": "Compare with care: the assays were run in different laboratories."}
{"SMILES": "Ic1cccc2cnccc12", "target": "CNR1", "assay": "ligand displacement, radioligand", "setting": "10 µM", "inhibition [%]": 3}
{"SMILES": "[H]/N=C(/N)N1CCC[C@H]1c1nc(-c2ccc(OCCC=CCCC)c(C(F)(F)F)c2)no1", "target": "SPHK1", "assay": "enzyme activity, inhibitor, radiometric", "setting": "1 µM", "inhibition [%]": 11}
{"SMILES": "O=C1C=C2CC3(O)COc4c(ccc(O)c4O)C3=C2C=C1O (centres unmarked)", "target": "EHMT1", "assay": "cell-free assay", "setting": "10 µM", "inhibition [%]": 11}
{"SMILES": "COc1cccc2nc(-c3ccc(C(=O)N4CCN(C(=O)C5CC5)CC4)cc3F)[nH]c(=O)c12", "target": "PARP1", "assay": "enzyme activity, inhibitor, ELISA", "setting": "10 µM", "inhibition [%]": 56}
{"SMILES": "Cn1cncc1C1=CN(c2ncnc3[nH]cnc23)CCS1", "target": "Interleukin-1 receptor-associated kinase-like 2 (IRAK2, Homo sapiens, UniProt O43187)", "assay": "enzyme activity, inhibitor, radiometric", "setting": "50 nM", "inhibition [%]": 30.7}
{"SMILES": "CC(C)(C)N1C(=O)[C@@H]2Cc3c([nH]c4ccccc34)[C@@H](c3cccnc3)N2C1=O", "target": "PDE5A", "assay": "enzyme activity, inhibitor, FP", "setting": "50 µM", "inhibition [%]": 90}
{"SMILES": "[H]/N=C(\\N)N1CCC[C@H]1c1nc(-c2ccc(OCC=Cc3ccc(C(F)(F)F)cc3)c(C(F)(F)F)c2)no1", "target": "SPHK1", "assay": "enzyme activity, inhibitor, radiometric", "setting": "1 µM", "inhibition [%]": 20}
{"SMILES": "c1ccc(N2CCN(CCCc3ccc4oc(-c5ccco5)nc4c3)CC2)cc1", "target": "ADORA2A", "assay": "ligand displacement, radioligand", "setting": "10 µM, cell membranes", "inhibition [%]": 28}
{"SMILES": "C=CCN1C(=O)[C@H]2Cc3c([nH]c4ccccc34)[C@@H](c3ccc(Br)s3)N2C1=O", "target": "PDE5A", "assay": "enzyme activity, inhibitor, FP", "setting": "10 µM", "inhibition [%]": 96}
{"SMILES": "CCN(Cc1ccccc1C(F)(F)F)C(=O)C1CCN(S(=O)(=O)c2ccc3[nH]ncc3c2)CC1", "target": "Endothelin-1 receptor (EDNRA, Homo sapiens, UniProt P25101)", "assay": "ligand displacement, radioligand", "setting": "10 µM", "inhibition [%]": 1}
{"SMILES": "CCCNc1nc2ccccc2n1Cc1ccc(Cl)cc1", "target": "Histamine H4 receptor (HRH4, Homo sapiens, UniProt Q9H3N8)", "assay": "ligand displacement", "setting": "10 µM", "inhibition [%]": -8.89}
{"SMILES": "COC(=O)[C@@H]1Cc2c([nH]c3ccccc23)[C@@H](c2ccc(OC)c(OC)c2)N1", "target": "PDE5A", "assay": "enzyme activity, inhibitor, FP", "setting": "50 µM", "inhibition [%]": 7}
{"SMILES": "COc1ccc(-c2nc3cc(CCCN4CCN(c5ccccc5)CC4)ccc3o2)cc1OC", "target": "ADORA2A", "assay": "ligand displacement, radioligand", "setting": "10 µM, cell membranes", "inhibition [%]": 11}
{"SMILES": "COc1ccc([C@@H]2c3[nH]c4ccccc4c3C[C@H]3C(=O)N(C(C)(C)C)C(=O)N23)cc1OC", "target": "PDE5A", "assay": "enzyme activity, inhibitor, FP", "setting": "50 µM", "inhibition [%]": 79}
{"SMILES": "O=C(c1ccc(Cl)cc1)N(Cc1ccccc1)C1CCCCC1", "target": "ADORA2A", "assay": "cell-free assay", "setting": "10 µM", "inhibition [%]": 9.1}
{"SMILES": "O=C1N=C(N2CCCCN2)S/C1=C\\c1ccc(F)cc1O", "target": "Thromboxane A2 receptor (TBXA2R, Homo sapiens, UniProt P21731)", "assay": "ligand displacement, radioligand", "setting": "10 µM", "inhibition [%]": 11}
{"SMILES": "CN(C)C1CCN(CC#Cc2nn(C3CCCC3)c3nc(NCc4ccccc4)ncc23)C1 (centres unmarked)", "target": "Aurora kinase B (AURKB, Homo sapiens, UniProt Q96GD4)", "assay": "enzyme activity, inhibitor, FRET", "setting": "10 µM", "inhibition [%]": 51}
{"SMILES": "CCN1C(=O)[C@@H]2Cc3c([nH]c4ccccc34)[C@@H](c3ccc(OC)c(OC)c3)N2C1=O", "target": "PDE5A", "assay": "enzyme activity, inhibitor, FP", "setting": "50 µM", "inhibition [%]": 75}
{"SMILES": "O=C(O[C@@H]1Cc2c(O)cc(O)cc2O[C@@H]1c1cc(O)c(O)c(O)c1-c1c([C@H]2Oc3cc(O)cc(O)c3C[C@H]2O)cc(O)c(O)c1O)c1cc(O)c(O)c(O)c1", "target": "EHMT1", "assay": "cell-free assay", "setting": "10 µM", "inhibition [%]": -3}
{"SMILES": "Cc1cnc(C(=O)NCCNC(=O)Cn2[nH]c(=O)c3ccccc3c2=O)cn1", "target": "PARP1", "assay": "enzyme activity, inhibitor", "setting": "0.5 µM", "inhibition [%]": "~50"}
{"SMILES": "Nc1ccc2c(c1)CCCn1nnnc1-2", "target": "PARP1", "assay": "enzyme activity, inhibitor", "setting": "10 µM", "inhibition [%]": 31}
{"SMILES": "Nc1ccc(-c2ccncc2)cc1NC(=O)N1CCCC1", "target": "CNR1", "assay": "ligand displacement, radioligand", "setting": "10 µM", "inhibition [%]": 15}
{"SMILES": "[H]/N=C(\\N)N1CCC[C@H]1c1nc(-c2ccc(OCC=Cc3ccc(F)cc3)c(C(F)(F)F)c2)no1", "target": "SPHK1", "assay": "enzyme activity, inhibitor, radiometric", "setting": "1 µM", "inhibition [%]": 0}
{"SMILES": "Oc1cccc(Nc2nc(-c3ccc(F)cc3F)cs2)c1", "target": "ADORA2A", "assay": "cell-free assay", "setting": "10 µM", "inhibition [%]": 76}
{"SMILES": "COC(=O)[C@H]1Cc2c([nH]c3ccccc23)[C@@H](c2ccc(OC)c(OC)c2)N1C(=O)CCl", "target": "PDE5A", "assay": "enzyme activity, inhibitor, FP", "setting": "50 µM", "inhibition [%]": 70}
{"SMILES": "COc1cc(NC(C)=O)c(Cl)cc1C(=O)Nc1nccs1", "target": "CNR1", "assay": "cell-free assay", "setting": "10 µM", "inhibition [%]": 11.8}
{"SMILES": "O=C(CSc1nc2nccnc2c(=O)n1CCc1ccccc1)Nc1ccccc1", "target": "SPHK1", "assay": "enzyme activity, inhibitor", "setting": "10 µM", "inhibition [%]": "< 20"}
{"SMILES": "O=c1[nH]c(-c2c[nH]c3ncccc23)nc2ccccc12", "target": "PARP1", "assay": "enzyme activity, inhibitor, ELISA", "setting": "1 µM", "inhibition [%]": 7}
{"SMILES": "[H]/N=C(\\N)N1CCC[C@H]1c1nc(-c2ccc(OCC=Cc3ccccc3C(F)(F)F)c(C(F)(F)F)c2)no1", "target": "SPHK1", "assay": "enzyme activity, inhibitor, radiometric", "setting": "1 µM", "inhibition [%]": 0}
{"SMILES": "CN(C)c1ccc(C(=C2C=CC(=[N+](C)C)C=C2)c2ccc(N(C)C)cc2)cc1", "target": "EHMT1", "assay": "cell-free assay", "setting": "10 µM", "inhibition [%]": 62}
{"SMILES": "CCN(CC)c1ccc(C2Nc3ccc(C(=O)c4ccccc4)cc3NC3=C2C(=O)CC(C)(C)C3)cc1 (centres unmarked)", "target": "Kappa-type opioid receptor (OPRK1, Homo sapiens, UniProt P41145)", "assay": "ligand displacement, radioligand", "setting": "10 µM", "inhibition [%]": 10}
{"SMILES": "O=C(CN1CCN(c2ccccc2)CC1)Nc1ccc2oc(-c3ccco3)nc2c1", "target": "ADORA2A", "assay": "ligand displacement, radioligand", "setting": "10 µM, cell membranes", "inhibition [%]": 12}
{"SMILES": "O=C1C=CC(=O)c2c(O)cccc21", "target": "EHMT1", "assay": "cell-free assay", "setting": "10 µM", "inhibition [%]": -1}
{"SMILES": "O=C(Nc1ccc(S(=O)(=O)N2CCC(Cl)CC2)cc1)c1ccc([N+](=O)[O-])o1", "target": "Sigma non-opioid intracellular receptor 1 (SIGMAR1, Homo sapiens, UniProt Q99720)", "assay": "ligand displacement, radioligand", "setting": "10 µM", "inhibition [%]": 38}
{"SMILES": "[H]/N=C(/N)N1CCC[C@H]1c1nc(-c2ccc(OCCC=CCCCC)c(C(F)(F)F)c2)no1", "target": "SPHK1", "assay": "enzyme activity, inhibitor, radiometric", "setting": "1 µM", "inhibition [%]": 4}
{"SMILES": "COCCOc1ccc(N2CCN(Cc3ccc4oc(-c5ccco5)nc4c3)CC2)cc1", "target": "ADORA2A", "assay": "ligand displacement, radioligand", "setting": "10 µM, cell membranes", "inhibition [%]": 14}
{"SMILES": "COc1ccc(F)cc1C(=O)NCc1ccc(-c2nn([C@@H](C)C(F)(F)F)c(N)c2C(N)=O)cc1", "target": "Mitogen-activated protein kinase kinase kinase 3 (MAP3K3, Homo sapiens, UniProt Q99759)", "assay": "target engagement in cells, inhibitor, chemoproteomics", "setting": "1 µM", "inhibition [%]": -38.6}
{"SMILES": "O=C1c2c(O)cccc2Cc2cccc(O)c21", "target": "EHMT1", "assay": "cell-free assay", "setting": "10 µM", "inhibition [%]": 10}
{"SMILES": "CN1CCN(CCCOc2ccc(=O)n(-c3ccc(Cl)c(Cl)c3)n2)CC1", "target": "CNR1", "assay": "ligand displacement", "setting": "1 µM", "inhibition [%]": 27.4}
{"SMILES": "COC(=O)[C@@H]1Cc2c([nH]c3ccccc23)[C@@H](c2cccnc2)N1", "target": "PDE5A", "assay": "enzyme activity, inhibitor, FP", "setting": "50 µM", "inhibition [%]": 41}
{"SMILES": "O=C(c1ccc(F)cc1)N(Cc1ccccc1)C1CCCCC1", "target": "CNR1", "assay": "cell-free assay", "setting": "10 µM", "inhibition [%]": 18}
{"SMILES": "CCc1ccc(CCc2ccc(-c3noc([C@@H]4CCCN4C(=N)N)n3)cc2C(F)(F)F)cc1", "target": "SPHK1", "assay": "enzyme activity, inhibitor, radiometric", "setting": "1 µM", "inhibition [%]": 13}
{"SMILES": "CC(C)CCn1c(SCC(=O)Nc2ccccc2C(F)(F)F)nc2nccnc2c1=O", "target": "SPHK1", "assay": "enzyme activity, inhibitor", "setting": "10 µM", "inhibition [%]": "< 20"}
{"SMILES": "CCN1C(=O)[C@H]2Cc3c([nH]c4ccccc34)[C@@H](c3cccnc3)N2C1=O", "target": "PDE5A", "assay": "enzyme activity, inhibitor, FP", "setting": "50 µM", "inhibition [%]": 102}
{"SMILES": "O=c1c(O)cccc2cc(O)c(O)c(O)c12", "target": "EHMT1", "assay": "cell-free assay", "setting": "10 µM", "inhibition [%]": 3}
{"SMILES": "[H]/N=C(\\N)N1CCC[C@H]1c1nc(-c2ccc(OCCC=Cc3ccc(C(F)(F)F)cc3)c(C(F)(F)F)c2)no1", "target": "SPHK1", "assay": "enzyme activity, inhibitor, radiometric", "setting": "1 µM", "inhibition [%]": 5}
{"SMILES": "Oc1ccc(CCNc2ccc3oc(-c4ccco4)nc3c2)cc1", "target": "ADORA2A", "assay": "ligand displacement, radioligand", "setting": "10 µM, cell membranes", "inhibition [%]": 15}
